Assay results taken from ChEMBL document CHEMBL1131423, “N-(2-Benzoylphenyl)-L-tyrosine PPARgamma agonists. 2. Structure-activity relationship and optimization of the phenyl alkyl ether moiety” (J Med Chem, 1998).
Converted amounts (≈) assume the structure as drawn. Each block holds one compound with its values, some of them ahead of it.

Key:
[1] = biological target: T1, Peroxisome proliferator-activated receptor gamma (Homo sapiens, UniProt P37231); assay: Compound was tested in vitro for inhibiting the 50% binding of Peroxisome proliferator activated receptor gamma; IA = Inactive
T1 sequence (P37231 whole entry): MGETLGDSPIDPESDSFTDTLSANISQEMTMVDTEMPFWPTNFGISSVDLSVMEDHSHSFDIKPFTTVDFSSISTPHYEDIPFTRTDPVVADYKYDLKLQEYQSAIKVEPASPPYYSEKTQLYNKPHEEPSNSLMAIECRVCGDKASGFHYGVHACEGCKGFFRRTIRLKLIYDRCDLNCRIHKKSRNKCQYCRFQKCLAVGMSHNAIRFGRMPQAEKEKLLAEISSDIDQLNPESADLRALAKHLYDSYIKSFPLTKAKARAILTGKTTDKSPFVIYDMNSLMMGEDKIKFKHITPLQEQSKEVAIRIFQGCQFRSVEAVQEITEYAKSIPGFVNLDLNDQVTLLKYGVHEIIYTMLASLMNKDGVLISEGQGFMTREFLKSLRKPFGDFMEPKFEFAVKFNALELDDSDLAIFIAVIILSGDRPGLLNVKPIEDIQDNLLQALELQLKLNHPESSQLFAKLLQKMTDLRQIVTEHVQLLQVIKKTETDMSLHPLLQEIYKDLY
How it was run: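 Competitive radioligand binding to PPARγ with [3H]BRL 49653 as the radioligand. […] It is converted to an apparent Ki by Ki = IC50/(1 + [L]/Kd), and results are given as pKi.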

[2] = biological target: T2, Peroxisome proliferator-activated receptor alpha (Homo sapiens, UniProt Q07869); assay: Compound was tested in vitro for inhibiting the 50% binding of Peroxisome proliferator activated receptor alpha; assay type: functional
T2 sequence (Q07869 whole entry): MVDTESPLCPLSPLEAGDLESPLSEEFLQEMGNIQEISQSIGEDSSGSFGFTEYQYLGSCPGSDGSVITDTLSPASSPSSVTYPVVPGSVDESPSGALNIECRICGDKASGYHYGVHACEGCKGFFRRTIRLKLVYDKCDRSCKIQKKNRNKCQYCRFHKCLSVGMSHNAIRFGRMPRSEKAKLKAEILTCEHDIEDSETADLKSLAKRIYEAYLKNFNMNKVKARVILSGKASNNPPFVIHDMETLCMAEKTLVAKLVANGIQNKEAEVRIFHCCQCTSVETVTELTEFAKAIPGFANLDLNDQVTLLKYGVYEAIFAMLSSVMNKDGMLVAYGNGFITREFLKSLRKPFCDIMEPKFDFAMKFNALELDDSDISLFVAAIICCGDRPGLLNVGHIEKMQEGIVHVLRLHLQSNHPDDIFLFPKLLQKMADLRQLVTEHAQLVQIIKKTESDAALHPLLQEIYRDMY

[3] = biological target: T1, Peroxisome proliferator-activated receptor gamma; assay: Compound was tested functionally in vitro for inducing 50% of the maximum alkaline phosphate activity (Transactivation) against Peroxisome proliferator activated receptor gamma; assay type: functional
[4] = biological target: T2, Peroxisome proliferator-activated receptor alpha; assay: Tested in vitro for inhibiting the 50% binding of Peroxisome proliferator activated receptor alpha
[5] = Solubility determined by equilibrating an excess of solid material in 500 microL of pH 7.4 phosphate buffer; assay type: physicochemical; details: read-out: S
How it was run: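 Samples are filtered (0.22 µm) and diluted in water/acetonitrile 60:40. The dissolved concentration is measured by reversed-phase HPLC on a phenyl column with 0.05% TFA water/acetonitrile (60:40), 1 mL/min, and UV detection at each compound's maximum. Results are in mg/mL.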

[6] = biological target: T2, Peroxisome proliferator-activated receptor alpha; assay: In vitro transactivation of Peroxisome proliferator activated receptor alpha.; assay type: functional
[7] = biological target: T1, Peroxisome proliferator-activated receptor gamma; assay: Inhibition by 50% of in vitro binding to Peroxisome proliferator activated receptor gamma
[8] = biological target: T1, Peroxisome proliferator-activated receptor gamma; assay: Tested functionally in vitro for inducing 50% of the maximum alkaline phosphate activity (Transactivation) against Peroxisome proliferator activated receptor gamma; assay type: functional

- Ki [1]: 1170 nM
Structure (SMILES): O=C(c1ccccc1)c1ccccc1N[C@@H](Cc1ccc(OCC2COCCOCCOCCO2)cc1)C(=O)O (stereo not given in full)

- Ki [2]: 1410 nM
- EC50 [3]: 191 nM
Structure (SMILES): O=C(c1ccccc1)c1ccccc1N[C@@H](Cc1ccc(OCCOc2ccc(SCl)cc2)cc1)C(=O)O

- Ki [4]: 174 nM
- solubility thermodynamic [5]: 4 µg/mL (≈ 7.33 µM)
- EC50 [6]: 661 nM
Structure (SMILES): Cc1cc(-c2ccccc2)nn1CCOc1ccc(C[C@H](Nc2ccccc2C(=O)c2ccccc2)C(=O)O)cc1

- Ki [4]: 2510 nM
- Ki [7]: 2.63 nM
- EC50 [8]: 23.4 nM
- EC50 [6]: > 10000 nM
Structure (SMILES): Cc1sc(N2CCN(S(C)(=O)=O)CC2)nc1CCOc1ccc(C[C@H](Nc2ccccc2C(=O)c2ccccc2)C(=O)O)cc1
